Activity calls are given as the source filed them. No cut-off for these calls is given here.

One assay concerns A549. As to the kind of experiment: Cytotoxicity against human A549 cells after 3 days by MTT assay. In kind it is functional, cell-based. To be noted: A549, 72 h. Summed up: (§1)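 MTT read-out: formazan dissolved in DMSO, absorbance at 570 nm, compound-free wells as blanks. Survival expressed as percentage of untreated control wells.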
A general note: Tetrazolium assays rely on reduction of a dye to a coloured formazan, in cell work by metabolically active cells.

The subject of a further assay is MDA-MB-435. As to the kind of experiment: Cytotoxicity against human MDA-MB-435 cells after 3 days by MTT assay. The class given is functional, cell-based. To be noted: MDA-MB-435, 72 h. Summed up: as §1
The test system of the next assay is LoVo. As to the kind of experiment: Cytotoxicity against human LoVo cells after 3 days by MTT assay. The class given is functional, cell-based. To be noted: 72 h. Summed up:
as §1

Assay [1] deals with T1, Topoisomerase I (Bos taurus) (UniProt Q2HPH0).
T1 sequence (whole entry): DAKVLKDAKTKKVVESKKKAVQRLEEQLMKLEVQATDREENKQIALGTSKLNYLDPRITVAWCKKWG
Briefly: Inhibition of calf thymus DNA topoisomerase 1-mediated pBR322 DNA cleavage at 1 uM. Summed up:
(§2)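 Calf thymus Topo I with supercoiled pBR322 DNA in Topo I buffer with 0.1% BSA, 20 uL reactions. Reactions stopped with loading buffer (EDTA, glycerol, xylene cyanol FF, bromophenol blue). Products resolved on 0.8% agarose in TAE, 40 min at 120 V. Gel stained with ethidium bromide at room temperature and imaged under UV.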

The target in assay [2] is T1, Topoisomerase I (Bos taurus). As to the kind of experiment: Inhibition of calf thymus DNA topoisomerase 1-mediated pBR322 DNA cleavage. Summed up: as §2

A word on the IC50: it is the concentration that gives 50% inhibition. Low readings indicate greater potency in that assay, high ones weaker potency in that assay. In the case of `CC[C@@]1(O)C(=O)OCc2c1cc1n(c2=O)Cc2cc3c(CN(C)C)c(O)ccc3nc2-1` [TOPOTECAN], the IC50 with A549 came to 1.09 µM; in the assay on MDA-MB-435, 0.079 µM; in the assay with LoVo it was 1.21 µM.
On the same counts, the results for `CC[C@]1(O)CC(=O)OCc2c1cc1n(c2=O)Cc2c-1nc1cccc(/N=C/c3cccc(C)c3)c1c2C` are 2.92 µM, 0.016 µM and 2.6 µM.
In the case of `CC[C@]1(O)CC(=O)OCc2c1cc1n(c2=O)Cc2c-1nc1cccc(/N=C/c3cc(C)cc(C)c3)c1c2C`, the IC50 in the assay on A549 is 5.58 µM; with MDA-MB-435, 1.18 µM; in the assay on LoVo it was 5.96 µM.
With `CC[C@]1(O)CC(=O)OCc2c1cc1n(c2=O)Cc2c-1nc1cccc(/N=C/c3cccc([N+](=O)[O-])c3)c1c2C`, the values for the IC50 in the assay on A549, with MDA-MB-435 and with LoVo were 5.44 µM, 0.014 µM and 1.07 µM, respectively.
Turning to `CC[C@]1(O)CC(=O)OCc2c1cc1n(c2=O)Cc2c-1nc1cccc(N)c1c2C`, the outcome in assay [1] was inactive. The IC50 in the assay on A549 was determined as 3.55 µM; in the assay with MDA-MB-435, 0.11 µM; in the assay on LoVo, 10.3 µM. In addition, the result in assay [2] was Active.
Take `CC[C@]1(O)CC(=O)OCc2c1cc1n(c2=O)Cc2c-1nc1cccc(/N=C/c3ccc(Cl)cc3Cl)c1c2C`: the figures for the IC50 in the assay with A549, in the assay with MDA-MB-435 and in the assay with LoVo were 3.6 µM, 0.36 µM and 4.19 µM, respectively.
For `CC[C@]1(O)CC(=O)OCc2c1cc1n(c2=O)Cc2c-1nc1cccc(/N=C/c3ccc(N(C)C)cc3)c1c2C`, the figures for the IC50 in the assay with A549, in the assay on MDA-MB-435 and in the assay with LoVo were 3.01 µM, 0.0098 µM and 3.39 µM, respectively.
On to `CC[C@]1(O)CC(=O)OCc2c1cc1n(c2=O)Cc2c-1nc1cccc(/N=C/c3ccccc3C)c1c2C`, for which the IC50 was determined as 3.29 µM in the assay with A549, 0.0039 µM with MDA-MB-435 and 1.38 µM in the assay with LoVo. In assay [2], the result was Active.
For `CC[C@]1(O)CC(=O)OCc2c1cc1n(c2=O)Cc2c-1nc1cccc(/N=C/c3ccc(C(C)(C)C)cc3)c1c2C`, the IC50 is 4.56 µM with A549, 0.27 µM with MDA-MB-435 and 4.26 µM with LoVo.
On the same counts, the results for `CC[C@]1(O)CC(=O)OCc2c1cc1n(c2=O)Cc2c-1nc1cccc(/N=C/c3ccc(Br)cc3)c1c2C` are 1.87 µM, 0.018 µM and 5.8 µM.
Take `CC[C@]1(O)CC(=O)OCc2c1cc1n(c2=O)Cc2c-1nc1cccc(NC(C)=O)c1c2C`: the IC50 stood at 151 µM in the assay on A549, 4.32 µM in the assay on MDA-MB-435 and 190 µM with LoVo.
Turning to `CC[C@]1(O)CC(=O)OCc2c1cc1n(c2=O)Cc2c-1nc1cccc(/N=C/c3ccc(C)cc3C)c1c2C`, the IC50 in the assay with A549 worked out at 2.39 µM; in the assay with MDA-MB-435 it was 0.72 µM; in the assay with LoVo, 8.62 µM.
For `CC[C@]1(O)CC(=O)OCc2c1cc1n(c2=O)Cc2c-1nc1cccc(/N=C/c3ccc(C)cc3)c1c2C`, the IC50 in the assay on A549 worked out at 2.84 µM; with MDA-MB-435, 0.0091 µM; in the assay with LoVo it was 0.91 µM. For the same compound, the outcome in assay [2] was Active.
Take `CC[C@]1(O)CC(=O)OCc2c1cc1n(c2=O)Cc2c-1nc1cccc(/N=C/c3ccc(Cl)cc3)c1c2C`: the half-inhibitory concentration (IC50) was found to be 2.55 µM in the assay on A549, 0.011 µM with MDA-MB-435 and 1.61 µM in the assay on LoVo.
As for `CC[C@]1(O)CC(=O)OCc2c1cc1n(c2=O)Cc2c-1nc1cccc(/N=C/c3ccccc3OC)c1c2C`, the IC50 with A549 came to 2.28 µM; in the assay with MDA-MB-435 it was 0.0022 µM; with LoVo, 1.93 µM. Further, in assay [2], the result was Active.

The values above are taken from ChEMBL document CHEMBL1165875, “Synthesis and evaluation of 9-benzylideneamino derivatives of homocamptothecin as potent inhibitors of DNA topoisomerase I” (Eur J Med Chem, 2010).
